# Assay outcomes deposited in PubChem BioAssay by several laboratories.
# This is a sample that favours compounds with a hit; in the whole collection about 4.8% have one here.
# PAFAH1B3 inh: PAFAH1B3 enzyme inhibitors, primary screen, biochemical, fluorescence polarization, human; inhibition, % at 3.39 µM; recombinant PAFAH1B3, FP-rhodamine probe; 340,000 compounds, 0.28% hits; Platelet-activating factor acetylhydrolase IB subunit alpha1 (Homo sapiens), Q15102; AID 492972, 2010;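 active = inhibition above the screen-wide average of all tested compounds plus 3 SD, cut at about 25% in these data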;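 also: 0% = enzyme with DMSO only and 100% = wells lacking PAFAH1B3 protein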
# Target sequence (Q15102 whole entry, looked up): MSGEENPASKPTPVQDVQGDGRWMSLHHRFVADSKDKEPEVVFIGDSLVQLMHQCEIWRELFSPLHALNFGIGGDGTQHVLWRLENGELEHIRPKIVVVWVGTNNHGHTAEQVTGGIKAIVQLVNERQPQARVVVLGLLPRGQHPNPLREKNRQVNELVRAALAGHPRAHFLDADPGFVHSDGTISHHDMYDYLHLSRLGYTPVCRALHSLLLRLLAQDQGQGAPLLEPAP
# PAFAH2 FP inh: PAFAH2 enzyme inhibitors, primary screen, biochemical, fluorescence polarization, human | Platelet-activating factor acetylhydrolase 2, cytoplasmic (Homo sapiens), Q99487 | recombinant PAFAH2, FP-rhodamine activity probe | inhibition, % at 3.39 µM | 340,000 compounds, 0.99% hits;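 active = inhibition above the mean over all tested compounds plus 3 SD, cut at about 30% in these data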;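 also: inhibitors block probe labeling of enzyme so polarization drops; 0% = enzyme with DMSO and 100% = wells lacking PAFAH2 protein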
# PAFAH1B2 FP inh: PAFAH1B2 enzyme inhibitors, primary screen, biochemical, fluorescence polarization, human | Platelet-activating factor acetylhydrolase IB subunit alpha2 (Homo sapiens), P68402 | recombinant PAFAH1B2, FP-rhodamine activity probe | inhibition, % at 3.39 µM | 340,000 compounds, 1.2% hits;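 active = inhibition above the mean of all tested compounds plus 3 SD, cut at about 24% in these data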;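 also: 0% = enzyme with DMSO and 100% = wells lacking PAFAH1B2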
# NR3A LBD binder: binders of NR3A ligand-binding domain, primary screen, biophysical, differential scanning fluorimetry, uHTS | Glutamate receptor ionotropic, NMDA 3A (GRIN3A) ligand-binding domain | NR3A LBD differential scanning fluorimetry, Tm shift; 0% = protein alone, 100% = glycine-bound protein | 340,000 compounds, 2.5% hits | AID 1259313, 2017 | Tm shift relative to glycine control, % at 25 µM;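 active = melting temperature shift of at least 10% of the positive control shift, at one fixed dose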
# UCH37 inh: inhibitors of human UCH37 deubiquitinase, primary screen, biochemical, Ub-AMC cleavage, fluorescence; Ubiquitin carboxyl-terminal hydrolase isozyme L5 (Homo sapiens), Q9Y5K5; purified proteasome/UCH37; inhibition, % (concentration not given with the values); 330,000 compounds, 0.33% hits; AID 588478, 2011;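 active = mean inhibition over replicate wells above about 20%, limit read from the data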;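 also: 0% = compound-free wells with enzyme and 100% = wells lacking proteasome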
#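 Assay system: Proteasome-bound UCH37. Buffer or medium: pH 7.4 Tris-HCl (50 mM) with ovalbumin, ATP-MgCl2, DTT. Incubation: 30 min preincubation with enzyme, 25 min cleavage at room temperature. Measured by: fluorescence, ex 355 nm, em 460 nm. Read-out basis: percent inhibition. Control set: wells without proteasome as full block, compound-free enzyme plus substrate as uninhibited.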
# pPAFAH inh: pPAFAH enzyme inhibitors, primary screen, biochemical, fluorescence polarization, human; recombinant pPAFAH, FP-rhodamine probe fluorescence polarization; AID 463082, 2010; inhibition, % at 3.39 µM; 330,000 compounds, 1.5% hits; Platelet-activating factor acetylhydrolase (Homo sapiens), Q13093;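 active = inhibition above the mean inhibition across the screen plus 3 SD, cut at about 25% in these data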;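 also: inhibitors block binding of the rhodamine activity-based probe so polarization drops; 0% = enzyme with DMSO and 100% = wells lacking pPAFAH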
# Target sequence (Q13093 whole entry, looked up): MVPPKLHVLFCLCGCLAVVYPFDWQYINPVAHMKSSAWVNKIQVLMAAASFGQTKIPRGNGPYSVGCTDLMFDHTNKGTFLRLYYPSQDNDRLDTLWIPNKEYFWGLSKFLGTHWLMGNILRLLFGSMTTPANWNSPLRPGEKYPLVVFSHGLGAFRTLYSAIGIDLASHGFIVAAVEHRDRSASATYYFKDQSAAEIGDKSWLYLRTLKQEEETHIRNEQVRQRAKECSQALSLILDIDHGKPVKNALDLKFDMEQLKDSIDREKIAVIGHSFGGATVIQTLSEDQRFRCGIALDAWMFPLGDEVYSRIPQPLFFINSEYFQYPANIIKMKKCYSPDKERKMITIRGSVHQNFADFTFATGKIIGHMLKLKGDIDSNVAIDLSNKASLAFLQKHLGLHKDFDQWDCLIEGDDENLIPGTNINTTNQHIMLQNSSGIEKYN
# An asterisk follows results filed as active; i = inactive; / = no result given.
SMILES,PAFAH1B3 inh,PAFAH2 FP inh,PAFAH1B2 FP inh,NR3A LBD binder,UCH37 inh,pPAFAH inh
Cc1ccc(Nc2cnn(C34CC5CC(CC(CC(=O)O)(C5)C3)C4)c(=O)c2Cl)cc1C,6.7,9.0,1.4,-0.7,12.4,8.2
COc1ccc(CCNC(=O)COC(=O)c2cccs2)cc1OC,-3.1,-1.5,6.0,11.9*,3.7,-2.7
CCCCCCC(=O)N=Nc1c(O)[nH]c2ccc([N+](=O)[O-])cc12,8.2,-1.8,1.2,9.8,1.1,5.7
Cc1ccc(NC(=O)CSc2ccc(C(N)=O)cc2[N+](=O)[O-])cc1,-1.5,3.9,4.7,25.1*,-1.4,4.1
C=CCn1c(O)c(/C=C2\C=NN=C2c2ccccc2)sc1=S,3.2,-2.1,3.0,12.0*,6.7,6.7
CCOC(=O)CC(C)=NNC(=O)c1cccs1,/,/,/,/,0.7,/
O=C(Nc1ccc(OC(F)(F)F)cc1)c1[nH]ncc1[N+](=O)[O-],6.5,37.3*,3.0,-5.2,7.1,18.2
COc1ccccc1OCC(=O)NN=C1CCCCc2ccccc21,/,/,/,/,3.4,/
CC(C)c1ccc(C=Nn2c(-c3ccccc3)n[nH]c2=S)cc1,/,/,/,/,2.9,/
Clc1ccc(Cc2noc(CN3CCN(c4ccccc4)CC3)n2)c(Cl)c1,-2.4,-1.6,-7.8,2.2,5.2,-0.6
O=C(Nc1ccc(OC(F)(F)F)cc1)Nc1cccc([N+](=O)[O-])c1,-75.0,-84.3,-36.7,13.0*,31.1*,0.6
Cc1cccc(COc2ccc(C=NNC(=O)c3nnn(-c4nonc4N)c3CN3CCCCC3)cc2)c1,/,/,/,/,-2.0,/
COc1ccc(NCC(=O)NN=C/C=C/c2ccccc2[N+](=O)[O-])cc1,/,/,/,/,5.7,/
O=C(N/N=C/c1ccc(OC(=O)c2ccccc2)cc1)c1cccnc1,4.7,-8.5,-5.7,-16.9,/,-0.7
Cc1ccc(NC(=O)c2cc(C(=O)c3cc(Cl)ccc3O)cn(-c3ccc(C)cc3)c2=O)cc1,-42.7,-57.8,-18.5,12.0*,2.7,-22.1
O=C(NC(=S)Nc1nc2ccccc2s1)c1cccs1,-2.8,-0.9,-4.2,27.4*,4.0,5.9
CCOC(=O)c1c(O)c2ccccc2n(-c2ccccc2)c1=O,0.8,1.1,4.7,11.0*,5.6,6.5
O=C(O)c1ccccc1OC(C(=O)Nc1cc(Cl)cc(Cl)c1)c1ccccc1 (stereo not given),-8.9,3.6,-0.8,23.0*,2.1,-0.3
Oc1ccc(C=NNc2ncc(Br)cn2)c(O)c1,/,/,/,/,3.7,/
CC(NC(=O)Cn1c(=O)[nH]c2ccsc2c1=O)C12CC3CC(CC(C3)C1)C2 (stereo not given),8.6,26.7,27.7*,-2.9,4.5,14.5
CC(NC(=O)c1ccccc1)C(=O)NN=Cc1ccco1 (stereo not given),/,/,/,/,2.1,/
CN(c1ccc(Cl)cc1)S(=O)(=O)c1nnc(NC(=O)C(C)(C)C)s1,9.1,-2.4,27.8*,1.2,-0.6,/
COc1cc(OC)c2c(N)c(C#N)c(C(F)(F)C(F)(F)F)nc2c1,0.2,1.9,4.4,-0.7,-23.5,2.1
O=C(NN=C1CCCc2ccccc21)c1ccc([N+](=O)[O-])cc1Cl,/,/,/,/,1.8,/
O=C(CSc1nnc(SCc2cccc3ccccc23)s1)NN=Cc1c[nH]c2ccccc12,/,/,/,/,2.4,/
SMILES,PAFAH1B3 inh,PAFAH2 FP inh,PAFAH1B2 FP inh,NR3A LBD binder,UCH37 inh,pPAFAH inh
CC(=O)C(=NNc1ccccc1)N1CCOCC1,/,/,/,/,11.9,/
O=C(N/N=C/c1ccsc1)c1c[nH]c2ccccc12,7.8,2.6,6.9,31.1*,/,-2.2
Cc1cc(C)cc(NS(=O)(=O)c2ccc(NC(=S)NC(=O)c3ccc(Br)o3)cc2)c1,-35.2,-58.3,-29.2,18.4*,5.0,-17.3
CCOC(=O)c1c(NC(=O)CSc2nnc(C)c(=O)[nH]2)sc2c1CCCC2,3.2,3.1,67.7*,-7.0,8.4,26.8*
Cc1ccc(-c2csc(N3N=C(c4ccccc4)/C(=C\c4ccc(N(C)C)cc4)C3=O)n2)cc1,/,/,/,/,/,28.5*
O=C(NN=Cc1c(O)ccc2ccccc12)c1cccnc1,/,/,/,/,5.0,/
COc1ccc(-c2cc(C(F)F)n3ncc(C(=O)n4ccnc4C)c3n2)cc1,5.3,30.4*,-1.1,2.5,i,2.1
CSc1ccccc1-n1nnnc1SCC(=O)Nc1ccccc1C,9.3,-4.3,1.8,14.2*,-0.5,-4.7
COc1ccc(N2CCN(C(=O)CSc3ccccc3)CC2)cc1,8.2,-1.9,0.0,-1.5,1.3,13.9
COc1ccccc1C=NNC(=O)c1ccc(NC(=O)c2ccccc2Br)cc1,/,/,/,/,1.3,/
Cc1ccc(C=NNC(=O)c2nnn(-c3nonc3N)c2-c2cccs2)cc1,/,/,/,/,-3.5,/
O=C(NN=Cc1cccc(Oc2ccccc2)c1)c1ccc(O)cc1O,/,/,/,/,-50.5,/
Cc1ccc(C(=O)NN=C2CC3CC=CC23)c(C)c1 (stereo not given),/,/,/,/,3.1,/
O=C(Cc1ccccc1)NN=Cc1cc(Br)cs1,/,/,/,/,3.8,/
O=C(O)c1ccc(N/N=C/c2ccc(OC(=O)c3ccccc3Cl)cc2)cc1,9.6,16.3,-0.8,-2.2,/,26.9*
CC[C@H](C)/C=C(C)/C=C/C(=O)Cc1cc(O)c(C)c(O)c1C=O,-3.0,-1.6,-1.9,-3.2,-4.5,32.1*
CCC(=NO)c1cnnc(SC)n1,/,/,/,/,1.8,/
CCCC(C(=O)O)N1C(=O)/C(=C2\C(=O)N(C)c3ccccc32)SC1=S (stereo not given),7.3,2.4,0.7,26.8*,1.8,4.4
Cc1ccccc1/C=N/N1CCN(c2ccccc2)CC1,6.4,2.0,-0.8,12.7*,/,3.0
